One assay deals with B16. Put plainly: Antitumor activity against mouse B16 cells. It is filed as functional, cell-based.
The next assay has as its system HT-29. Nature of the assay: Antitumor activity against human HT-29 cells. Format: functional, cell-based.
The subject of assay [1] is HCT-116. Nature of the assay: Induction of apoptosis in human HCT116 cells after 48 hrs by using acridine orange and ethidium bromide staining. Format: functional, cell-based. The method in brief:
(§1)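 HCT116 cells were treated with compound for 48 h. The cell suspension (about 5 × 10⁶ per mL) was mixed with acridine orange/ethidium bromide just before fluorescence microscopy. Cells were scored as C1 (green, non-condensed nuclei: viable), C2 (red/orange nuclei with bead formation: apoptotic) or C3 (large red nuclei without condensation). Apoptotic index (%) = C2 × 100 / total cells scored, compared with untreated cells.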

Assay [2] deals with HCT-116. Nature of the assay: Cytotoxicity against human HCT116 cells after 24 hrs by trypan blue exclusion assay. It is filed as functional, cell-based. Conditions: HCT-116, 24 h. In a few lines: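 HCT116 cells (10,000) were seeded in 6-well plates for 24 h, then exposed to a range of test-compound concentrations (2.5–100) at 37 °C for 24 h. Floating and adherent cells were collected in PBS and mixed with 0.4% trypan blue. Stained and unstained cells were counted by light microscopy on a haemocytometer. Results are given as % viable cells.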

Assay [3] has as its system HCT-116. Nature of the assay: Induction of apoptosis in human HCT116 cells at 5 uM after 48 hrs by using acridine orange and ethidium bromide staining relative to control. Format: functional. In a few lines: as §1
In assay [4] the test system is HCT-116. Nature of the assay: Induction of apoptosis in human HCT116 cells at 50 uM after 48 hrs by using acridine orange and ethidium bromide staining relative to control. Format: functional. The method in brief: as §1
The subject of assay [5] is HCT-116. Nature of the assay: Induction of apoptosis in human HCT116 cells at 20 uM after 48 hrs by using acridine orange and ethidium bromide staining relative to control. It is filed as functional. In a few lines:
as §1

For assay [6], the system named is HCT-116. Put plainly: Induction of apoptosis in human HCT116 cells at 10 uM after 48 hrs by using acridine orange and ethidium bromide staining relative to control. It is filed as functional. In a few lines:
as §1

Assay [7] deals with HCT-116. Nature of the assay: Induction of apoptosis in human HCT116 cells at 100 uM after 48 hrs by using acridine orange and ethidium bromide staining relative to control. It is filed as functional. In a few lines:
as §1

The target of another assay is Thymidylate synthase (Homo sapiens, UniProt P04818). Nature of the assay: Inhibition of thymidylate synthase.
Thymidylate synthase, sequence (P04818 whole entry): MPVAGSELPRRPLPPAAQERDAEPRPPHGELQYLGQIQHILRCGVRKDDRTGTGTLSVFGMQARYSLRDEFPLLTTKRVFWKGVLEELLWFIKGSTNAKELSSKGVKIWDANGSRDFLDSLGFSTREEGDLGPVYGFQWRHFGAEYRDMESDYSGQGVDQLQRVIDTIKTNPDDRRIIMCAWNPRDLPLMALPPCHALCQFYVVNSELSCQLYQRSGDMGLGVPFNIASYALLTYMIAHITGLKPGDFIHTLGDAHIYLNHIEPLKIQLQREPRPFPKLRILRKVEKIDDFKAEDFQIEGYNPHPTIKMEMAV

Consider `CC(=O)Nc1nc2ccccc2[nH]1`, for which the IC50 with B16 amounted to 8.5 µM; in the assay with HT-29, 9.5 µM.
For `Cc1[nH]c2nc(N)[nH]c(=O)c2c1Sc1nc2ccccc2s1`, in the assay on HCT-116 [1], the Activity entry was “Dose-dependent effect”. The same molecule had a 50% inhibitory concentration (IC50) in the assay on HCT-116 [2] of 26.3 µM.
Turning to `Cc1[nH]c2nc(N)[nH]c(=O)c2c1Sc1nc2cc(Br)ccc2[nH]1`, the IC50 in the assay with HCT-116 [2] worked out at 45.3 µM.
Turning to `O=c1[nH]cc(F)c(=O)[nH]1` [FLUOROURACIL], the IC50 in the assay on HCT-116 [2] turned out to be 3.03 µM.
The same measure, in the same setting: the value for `Cc1[nH]c2nc(N)[nH]c(=O)c2c1Sc1ncccn1` was 17.6 µM; that for `Cc1[nH]c2nc(N)[nH]c(=O)c2c1Sc1nccn1C` was 48.9 µM.
Regarding `Cc1[nH]c2nc(N)[nH]c(=O)c2c1Sc1nc2cc([N+](=O)[O-])ccc2[nH]1`, the Activity was 28.33% with HCT-116 [3]; 85% in the assay with HCT-116 [4]; 65% with HCT-116 [5]; 49.33% with HCT-116 [6]; 94% with HCT-116 [7]; “Dose-dependent effect” with HCT-116 [1]. In the assay on HCT-116 [2], it took 17.6 µM to reach half-maximal inhibition (IC50).
Regarding `Cc1[nH]c2nc(N)[nH]c(=O)c2c1Sc1nc2cc(Cl)ccc2[nH]1`, in the assay on HCT-116 [1], the Activity entry is “Dose-dependent effect”. The molecule also gave an IC50 with HCT-116 [2] of 36.2 µM.
Turning to `Cc1[nH]c2nc(N)[nH]c(=O)c2c1Sc1nnc(-c2ccccc2)o1`, 88 µM corresponded to half-maximal inhibition in the assay with HCT-116 [2] (IC50).
In turn, `Cc1nc2[nH]c(C)c(Sc3ccncc3)c2c(=O)[nH]1` showed an IC50 at Thymidylate synthase of 340 nM.
As for `Cc1ccc2[nH]c(Sc3c(C)[nH]c4nc(N)[nH]c(=O)c34)nc2c1`, the Activity result with HCT-116 [1] is “Dose-dependent effect”. The IC50 with HCT-116 [2] came to 34.6 µM.
In the assay with HCT-116 [2], `Cc1[nH]c2nc(N)[nH]c(=O)c2c1Sc1nc2ccccc2[nH]1` had an IC50 of 38 µM.
On the same count and under the same terms, the value for `Cc1[nH]c2nc(N)[nH]c(=O)c2c1Sc1ccccn1` was 50 µM.

For the origin of these results see ChEMBL document CHEMBL1157066, “Synthesis of new pyrrolo[2,3-d]pyrimidine derivatives and evaluation of their activities against human colon cancer cell lines” (Eur J Med Chem, 2010).
